# An excerpt weighted towards active compounds, which were near 4.3% of everything screened.
# CHO parental Ca = counter-screen: ATP calcium response change in parental CHO cells. inhibition, % at 5.6 µM. 330,000 compounds, 0.63% hits. parental CHO-K1, ATP-induced calcium, Fluo-8 fluorescence;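 active means inhibition above that plate's mean sample inhibition plus 3 SD, cut at about 26% in these data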;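 further: 0% = ATP-challenged DMSO wells and 100% = DMSO wells without ATP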
#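 Material – parental CHO cells · Reagent – ATP stimulus · Compound – single nominal dose of 5.6 µM per compound · Detection – Fluo-8 fluorescence · Read-out basis – percent inhibition of calcium signal · Controls – ATP-challenged DMSO wells low, unchallenged DMSO wells high · Repeats – no replicates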
# OX1R antag-1 = blocks the human orexin 1 receptor; CHO/OX1R cells, Fluo-8 calcium fluorescence, orexin A; 330,000 compounds, 0.43% hits; AID 434989; O43613; inhibition, % at 5 µM;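 active means inhibition above its plate's threshold, mean inhibition of all tested compounds on the plate plus 3 SD, cut at about 37% in these data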;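 further: 0% = orexin A challenge wells and 100% = SB-334867-A antagonist wells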
# TAAR1 antag = antagonists of human TAAR1 | CHO RD-HGA16 TAAR1, Fluo-8 calcium fluorescence, antagonist | inhibition, % at 3 µM | 360,000 compounds, 1.5% hits;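 active means inhibition above a per-plate cutoff, the mean inhibition of test compounds on that plate plus 3 SD, cut at about 49% in these data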;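 further: 0% = DMSO plus EC80 beta-PEA response and 100% = DMSO alone without agonist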
# Target sequence (Q96RJ0 whole entry, looked up): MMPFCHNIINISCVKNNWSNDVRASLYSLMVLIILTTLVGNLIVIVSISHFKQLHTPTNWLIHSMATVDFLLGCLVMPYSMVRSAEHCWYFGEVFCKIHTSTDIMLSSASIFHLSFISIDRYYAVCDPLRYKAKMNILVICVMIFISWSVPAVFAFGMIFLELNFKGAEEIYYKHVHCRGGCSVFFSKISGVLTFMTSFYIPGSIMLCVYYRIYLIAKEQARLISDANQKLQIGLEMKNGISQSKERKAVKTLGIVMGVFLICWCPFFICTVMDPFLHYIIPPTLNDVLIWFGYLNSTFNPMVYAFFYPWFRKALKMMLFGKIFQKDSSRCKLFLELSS
#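 test system = CHO RD-HGA16 cells bearing hTAAR1 | replication = singlicate | controls = DMSO-only wells and EC80 β-PEA-stimulated wells | reagent = EC80 β-phenethylamine stimulus | read-out basis = percent inhibition of PEA-evoked calcium signal, max/basal emission ratio | schedule = seeding 17-24 h prior, 75-min 37 °C, 30-min RT dye loading | signal = kinetic Fluo-8 calcium fluorescence measurement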
# GalR3 antagonist = blocks the human galanin receptor 3; HEK293 GalR3-CNG cAMP membrane potential fluorescence; galR3 body fused to GalR1 C-terminus; inhibition, % at 3 µM; 360,000 compounds, 0.44% hits;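 active means inhibition above the screen-wide average plus 3 SD, cut at about 13% in these data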;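 further: forskolin and galanin both at EC90 stimulate the cells; cAMP rise reported by CNG channel membrane potential dye signal; 0% = forskolin plus galanin with DMSO and 100% = forskolin alone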
# Target sequence (O60755 1-299 limits assumed): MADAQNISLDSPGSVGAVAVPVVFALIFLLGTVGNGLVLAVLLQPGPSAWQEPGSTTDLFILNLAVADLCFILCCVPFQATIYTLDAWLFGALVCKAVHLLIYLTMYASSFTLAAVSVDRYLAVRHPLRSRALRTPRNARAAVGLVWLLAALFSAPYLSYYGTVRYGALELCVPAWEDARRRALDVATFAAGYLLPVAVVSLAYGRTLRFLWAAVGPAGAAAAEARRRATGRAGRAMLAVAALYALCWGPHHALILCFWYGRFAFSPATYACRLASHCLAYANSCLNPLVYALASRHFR
# OX1R antag-2 = blocks the human orexin 1 receptor | OX1R-expressing cells, FRET antagonist read-out | inhibition, % at 6.6 µM | 330,000 compounds, 1.8% hits; in the data active means inhibition mostly above about 38%, no sharp cut-off; inactive means mostly below about 40%;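 further: 0% = agonist challenge alone and 100% = reference antagonist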
# TAAR1 agonist = human TAAR1 agonism; Q96RJ0; CHO RD-HGA16 TAAR1, Fluo-8 calcium fluorescence; vehicle wells 0%, saturating PEA agonist 100%; activation, % at 3 µM; 360,000 compounds, 0.99% hits;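 active means activation above the mean activation of all test compounds in the run plus 3 SD, cut at about 38% in these data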
#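 System: CHO RD-HGA16 cells carrying human TAAR1 plus Gα16; Incubation: 17-24 h seeding, 75 min 37 °C dye, 30 min RT; Measured by: Fluo-8 fluorescence, 5 s baseline then 140 s kinetic read; Control set: DMSO and PEA EC100; Replication: single well for each compound.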
# TAAR1 ag conf = confirmation of human TAAR1 agonists; shares compounds with TAAR1 agonist; CHO RD-HGA16 TAAR1, Fluo-8 calcium fluorescence; scaled: DMSO 0%, maximal phenethylamine 100%; activation, % at 3 µM; 2,400 compounds, 82% hits; AID 651783;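 active means activation above a cutoff set at the run's mean compound activation plus 3 SD, cut at about 39% in these data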
# Ga16 ag counter = nonselective agonist in parental cells, TAAR1 agonist counter-screen | CHO-Ga16 parental, Fluo-8 calcium fluorescence; normalized to maximal ATP response, DMSO zero | 2,400 compounds, 50% hits | shares compounds with TAAR1 agonist | AID 651787 | activation, % at 3 µM;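 active means activation above the run cutoff, the mean activation over all tested wells plus 3 SD, cut at about 12% in these data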;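 further: 0% = DMSO wells and 100% = maximal ATP response on the peak over basal ratio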
# TAAR1 desensitize = TAAR1 response desensitization, agonist counter-screen | CHO RD-HGA16 hTAAR1, Fluo-8 calcium, beta-PEA response inhibition | shares compounds with TAAR1 agonist | inhibition, % at 3 µM | 2,400 compounds, 46% hits;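 active means inhibition above the run cutoff, the mean inhibition of all test compounds plus 3 SD, cut at about 49% in these data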;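 further: beta-PEA stimulus applied at its EC80; loss of beta-PEA calcium signal after compound pretreatment read as receptor desensitization; 0% = DMSO with beta-PEA at EC80 and 100% = DMSO alone without agonist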
# Ga16 antag count = counter-screen for TAAR1 agonists: nonselective Ga16 antagonists; shares compounds with TAAR1 agonist; CHO-Ga16 ATP-induced calcium, Fluo-8 fluorescence; inhibition, % at 3 µM; 2,400 compounds, 39% hits;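 active means inhibition above the plate's mean compound inhibition plus 3 SD, computed per plate, cut at about 22% in these data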;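 further: 0% = EC80 ATP with DMSO and 100% = DMSO wells without ATP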
# The depositor's hits bear a star; · = no result shown.
SMILES,CHO parental Ca,OX1R antag-1,TAAR1 antag,GalR3 antagonist,OX1R antag-2,TAAR1 agonist,TAAR1 ag conf,Ga16 ag counter,TAAR1 desensitize,Ga16 antag count
O=S(=O)(Nc1ccc2cn[nH]c2c1)c1ccc(Cl)cc1,-8,-1,·,·,11,·,·,·,·,·
Clc1ccc(Cn2ncc3c(NCc4ccccc4)ncnc32)cc1,-13,-17,6,-5,3,53*,51*,38*,49,30*
NN1C(=O)/C(=C\c2ccco2)SC1=S,-2,12,-16,-3,26,0,·,·,·,·
Cc1cc(NC2CCCCC2)nc(NCc2ccccc2)n1,36*,-6,19,-6,19,67*,76*,52*,59*,39*
[O-]/[N+](=C\c1ccccc1)[C@@H]1CCCC[C@@H]1/[N+]([O-])=C/c1ccccc1,5,-6,-7,2,10,10,·,·,·,·
CCN1C(=O)Cc2cc(S(=O)(=O)NCCc3ccccc3)ccc21,-17,-12,-11,-5,3,51*,46*,2,1,7
COc1cccc(Nc2nc(C(N)Cc3ccc(F)cc3)cs2)n1 (configuration not stated),·,·,24,-6,·,62*,38*,20*,23,29*
COc1ccc(CC(N)c2csc(NC(=O)c3cccc(OC(F)(F)F)c3)n2)cc1 (configuration not stated),·,·,41,-7,·,36,·,·,·,·
Cc1ccc(NC(=O)CCS(=O)(=O)c2cccc3nonc23)c(Br)c1,-15,-33,-5,-7,52,-2,·,·,·,·
S=C(NCCc1ccccc1)N1CCCC1,-2,-16,-5,-4,9,2,·,·,·,·
O=C(NNC(=O)c1ccccc1Cl)c1csc(N2CCOCC2)n1,-2,-14,-12,-4,16,5,·,·,·,·
Cc1cccc(/C=N\Nc2cn[nH]c(=O)c2Cl)c1,-5,-13,70*,-2,9,53*,88*,-2,72*,0
CCn1cc(S(=O)(=O)N2CCN(Cc3ccc(F)cc3)CC2)cn1,-23,-15,1,-2,5,6,·,·,·,·
CC(C)(C)NC(=O)CN(Cc1ccco1)C(=O)CCC(=O)Nc1nccs1,2,-20,3,-8,13,1,·,·,·,·
C/C(NCCc1ccccc1)=C1/CCOC1=O,·,·,90*,-2,·,91*,98*,0,88*,3
COCCN(CCOC)Cc1cc(=O)oc2cc(C)c(Cl)cc12,·,·,-6,-5,·,1,·,·,·,·
COc1cccc(N2CCN(C3C4CC5CC(C4)CC3C5)CC2)c1 (configuration not stated),-13,-41,-21,3,6,41*,56*,19*,14,5
Cc1[nH]c(C)c(S(=O)(=O)NCCc2ccccc2)c1C(=O)N1CCCCC1,-17,-19,-10,0,0,53*,19,1,-1,2
N#C/C(=C\c1ccc(O)cc1)C(=O)NCc1cccc(Cl)c1,5,-3,38,-10,1,63*,75*,37*,36,26*
COc1ccc(C(=O)COC(=O)c2ccc3c(c2)NC(=O)CS3)c(OC)c1,-4,-9,37,-1,19,11,·,·,·,·
O=C(O)c1ccccc1C(=O)NCCc1ccc(Cl)cc1,-6,-18,17,4,15,60*,61*,7,27,9
CCCCCCCCN1C(=O)[C@H](CC(=O)NCCc2ccccc2OC)C[C@@]2(C(=O)OCC)CCCC=C12,·,·,-2,-4,·,56*,57*,2,25,10
CCOC(=O)C1(Cc2ccccc2C)CCCN(C(=O)c2ccccn2)C1 (configuration not stated),-2,-10,-21,-6,27,16,·,·,·,·
C/C=C/c1ccc(OCC(O)CNCCc2ccc(OC)cc2)c(OC)c1 (configuration not stated),-19,-43,12,-14,-2,63*,96*,29*,46,11
O=C(O)c1cccc(NS(=O)(=O)c2ccc3nnn(O)c3c2)c1,-10,-23,-7,0,2,-1,·,·,·,·
SMILES,CHO parental Ca,OX1R antag-1,TAAR1 antag,GalR3 antagonist,OX1R antag-2,TAAR1 agonist,TAAR1 ag conf,Ga16 ag counter,TAAR1 desensitize,Ga16 antag count
O=c1[nH]c2ccc(NC(=S)Nc3ccc(Cl)cc3)cc2[nH]1,-6,1,8,6,34,53*,58*,11,34,29*
C[C@H](O)Cc1cn(-c2cc3cc(C#Cc4ccsc4)ccc3oc2=O)nn1,-11,0,10,-5,11,9,·,·,·,·
O=C(Nc1ccc(C(F)(F)F)cc1)c1ccccc1,20,-8,63*,-9,16,52*,17,12*,37,12
COc1ccc(C(C)(O)c2nc(-c3ccc(N(C)C)cc3)cs2)cc1 (configuration not stated),·,·,-6,-7,·,-1,·,·,·,·
CCC(=O)c1ccc(OCC(=O)NC2CCCC2)cc1,-6,-13,14,-2,8,11,·,·,·,·
Fc1ccc(/C=N/NC(=S)Nc2cccnc2)cc1F,-11,-20,-8,-6,18,11,·,·,·,·
O=c1cc(Nc2ccc3c(c2)OCO3)[nH]c(=O)n1-c1ccc(Br)cc1,-10,-7,-7,-9,0,48*,76*,6,25,7
Cc1ccc(S(=O)(=O)N2[C@@H](CO)CO[C@H]2CC(=O)OCc2ccccc2)cc1,·,·,-14,-3,·,2,·,·,·,·
NCCc1nc(-c2ccccc2)cs1,-8,-9,4,-4,7,56*,73*,0,61*,11
COc1cccc(Nc2nc(C(N)COCc3ccccc3)cs2)n1 (configuration not stated),·,·,33,-7,·,59*,80*,11,56*,15
COCCNc1nc(NCc2ccccc2)nc2ccsc12,·,·,104*,-9,·,153*,123*,103*,107*,102*

# Screening results from PubChem BioAssay.
